Source: PubChem
CAL PDZ FP-1: human CAL PDZ-peptide interaction inhibition; Q9HD26; purified CAL PDZ, TMR-peptide fluorescence polarization, 1 h; inhibition, % at 20 µM; 0.02% of 330,000 active;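 active = highest replicate inhibition of at least 40%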;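 also: plate controls were DMSO neutral control wells for no effect and unlabeled competitor peptide control wells for full effect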
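Material: tagged CAL PDZ protein CerCALP, purified; buffer or medium: sodium phosphate/NaCl buffer pH 7.4 with TCEP, IgG, Thesit; also added: fluorescent TMR peptide probe; schedule: 1 h incubation at room temperature before polarization reading; technique: fluorescence polarization from S- and P-plane intensities, G-factor corrected; control set: unlabelled peptide and DMSO controls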
CAL PDZ FP-2: inhibitors of human CAL PDZ peptide binding | purified CAL PDZ, TMR-peptide fluorescence polarization, 1 h | inhibition, % at 24.9 µM | Q9HD26 | 0.92% of 300,000 active;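 active = mean inhibition of at least 30% with at least half of replicates also reaching 30%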;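 also: 0% = DMSO neutral control and 100% = excess unlabeled competitor peptide PRC23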
ARNT TACC3 PPI: disruptors of human ARNT/TACC3 interaction; AlphaScreen His-ARNT PAS-B/GST-TACC3 binding, luminescence; TACC3 fragment carries E629A point mutation; inhibition, % at 9.99 µM; 0.66% of 390,000 active; AID 623870;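 active = mean inhibition of replicates at least 50% and at least half of replicates each reaching 50%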;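 also: 0% = complete ARNT plus TACC3 wells and 100% = ARNT alone without TACC3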
Numbers without * were called inactive; . = no result shown; + = active, no number. Hits are enriched below; roughly 1.2% of the tested compounds scored in any of these assays.

SMILES	CAL PDZ FP-1	CAL PDZ FP-2	ARNT TACC3 PPI
Cn1ncc(Cl)c1C(=O)N/N=C/c1ccccn1	-2	-4	66*
Cc1ccc(S(=O)(=O)N(C)C[C@@H]2Oc3c(NC(=O)C4CCOCC4)cccc3C(=O)N([C@@H](C)CO)C[C@@H]2C)cc1	.	.	0
O=c1ccc2[n+]([O-])c3ccc(O)cc3oc-2c1	43*	71*	6
CCC(=O)Nc1ccc2c(c1)OC[C@H](C)N(CC1CCCCC1)C[C@H](C)[C@H](OC)CN(C)C2=O	.	.	5
C[C@H](CO)N1C[C@H](C)[C@H](CN(C)Cc2ccccc2)Oc2ccc(NS(=O)(=O)c3cccs3)cc2C1=O	.	.	-10
C/C=C/c1ccc2c(c1)O[C@@H](CN(C)C)[C@@H](C)CN([C@H](C)CO)S2(=O)=O	.	.	-10
COc1ccc(-c2csc(=NCCO)n2-c2ccccc2)cc1	-1	62*	24
COc1ccc(C(=O)NC(=S)N2CCNC(=O)C2)cc1Br	-2	-1	-1
Cc1cccc(-c2ccc([C@H]3[C@@H](CO)N4CCCCN(CCC(F)(F)F)C[C@H]34)cc2)c1	.	.	31
CC(=O)c1ccc(N2CCN(S(=O)(=O)c3c(C(=O)N4CCCC4)c(C)n(C)c3C)CC2)cc1	-1	80*	-1
C[C@H](CO)N1C[C@H](C)[C@H](CN(C)Cc2ccc(C(=O)O)cc2)Oc2ccc(NS(=O)(=O)c3cccs3)cc2C1=O	.	.	-7
CCNC(=O)COC(=O)c1ccc(-n2nc(C)cc2C)cc1	-1	3	-1
COC(=O)C[C@H]1C[C@H]2c3cc(NC(=O)Nc4ccccc4F)ccc3O[C@H]2[C@@H](CO)O1	.	.	1
COC1=C(Br)C(=O)c2ncccc2C1=O	0	-4	47*
COc1cccc(C2C(C(=O)c3cc4ccccc4o3)=C(O)C(=O)N2CCN(C)C)c1OC (stereo not drawn)	.	33*	-5
C[C@@H](NC(=O)C[C@H]1CC[C@H]2[C@@H](COC[C@H](O)CN2C)O1)c1ccccc1	.	.	7
CC(Sc1nncs1)C(=O)Nc1ccc(S(=O)(=O)Nc2ncccn2)cc1 (stereo not drawn)	-1	-4	48*
CC1=NN(c2ccc([N+](=O)[O-])cc2)C(=O)C1	-1	.	45*
COc1ccc(C2CC(c3ccccc3OC(C)=O)=NN2C(=O)/C=C/c2ccccc2)cc1 (stereo not drawn)	-1	52*	8
CN(Cc1ccccc1)C(=C(Cl)Cl)C(=C1NCCN1)[N+](=O)[O-]	1	-3	11
C=CCNC(=O)NC(=O)COC(=O)/C=C/c1cccc([N+](=O)[O-])c1	-1	1	-2
C[C@H](CO)N1C[C@H](C)[C@@H](CN(C)C(=O)c2ccccc2)OCCCC[C@H](C)Oc2ccc(NC(=O)CCC(F)(F)F)cc2C1=O	.	.	-8
COCC(=O)NC[C@@H]1[C@H](c2ccccc2)[C@H](CO)N1C(C)=O	.	.	-5
O=C(NCc1ccccc1)c1ccc(Cl)c(S(=O)(=O)N2CCCC2)c1	-2	-4	-1
CO[C@H]1CN(C)C(=O)c2cc(NS(C)(=O)=O)ccc2OC[C@H](C)N(C(=O)C2CCC2)C[C@@H]1C	.	.	-5
SMILES	CAL PDZ FP-1	CAL PDZ FP-2	ARNT TACC3 PPI
Oc1ccc(Br)cc1CNc1cccc2cccnc12	0	-5	49*
O=C(C[C@@H]1C=C[C@H](NC(=O)c2ccc(F)cc2)[C@H](CO)O1)NCCc1ccncc1	.	.	6
O=C(COc1ccc(Cl)c2cccnc12)N1CCOCC1	0	115*	.
Cc1noc(C)c1NC(=O)N(C)C[C@@H]1OCCCC[C@H](C)Oc2ccc(NS(=O)(=O)c3cccs3)cc2C(=O)N([C@@H](C)CO)C[C@@H]1C	.	.	7
COc1cc(/C=N/NC(=S)Nc2cccc(S(=O)(=O)N(C)C)c2)cc(OC)c1O	0	24	12
Cc1ccc(CNC(=S)N2CCOCC2)cc1	0	.	2
CO[C@H]1CN(C)C(=O)c2ccc(NC(=O)Nc3cc(F)ccc3F)cc2OC[C@H](C)N(C)C[C@H]1C	.	.	2
COc1ccccc1-c1ccc([C@H]2[C@@H](CO)N3CCCCN(C(=O)c4ccncc4)C[C@H]23)cc1	.	.	-1
O=C(c1cccs1)N1CC=C(c2ccccc2)CC1	-1	.	-2
CC(C)C#Cc1cnc2c(c1)C(=O)N([C@@H](C)CO)C[C@@H](C)[C@@H](CN(C)C(=O)Nc1ccccc1F)O2	.	.	-7
CN(C)CCCNC(=O)C[C@H]1C=C[C@@H](NC(=O)c2ccccc2F)[C@H](CO)O1	.	.	31
C/C(CC(=O)Nc1ccc(Br)cc1)=N\NC(=O)Cc1csc(N)n1	-1	1	1
C/C(=N\Nc1ncc(Cl)cc1Cl)c1ccccn1	-2	-6	73*
Cc1ccc(NC(=S)NC2CCN(Cc3ccccc3)CC2)cc1	-1	1	2
O=C(CSc1ccc(-c2ccccc2)nn1)NC1CCCCC1	5	-3	2
c1ccn(CCc2ccncc2)c1	0	-7	-7
C[C@@H]1CN([C@H](C)CO)C(=O)Cc2cc(NS(=O)(=O)c3cccs3)ccc2O[C@H]1CN(C)C(=O)Nc1cccc2ccccc12	.	.	5
O=C(NN1CCOCC1)c1ccccc1Br	0	-1	.
CCCCC1CCC(C(=O)N(CCOC)c2c(N)n(CC(C)C)c(=O)[nH]c2=O)CC1 (stereo not drawn)	0	62*	.
C[C@@H]1CN([C@@H](C)CO)C(=O)Cc2cc(NC(=O)Nc3ccc4c(c3)OCO4)ccc2O[C@H]1CN(C)Cc1ccc(C(F)(F)F)cc1	.	.	-2
O=C(Nc1ccccc1C(=O)Nc1ccncc1)c1ccccc1	-2	43*	-5
CC(C)NC(=O)c1cc(-c2ccc(Br)cc2)on1	-2	.	-1
c1ccc(-c2cn(C[C@H]3CC[C@@H]([C@@H]4CC[C@H](Cn5cc(-c6ccccc6)nn5)O4)O3)nn2)cc1	-4	-6	-9
O=C(NCc1ccccn1)c1cn(Cc2ccccc2)nn1	.	105*	-2
O=C(O)COc1ccccc1/C=N/NC(=O)c1cc(-c2ccccc2)nc2ccccc12	-3	-3	23
COc1ccc(NC(=O)N(C)C[C@H]2Oc3c(NC(=O)NC(C)C)cccc3C(=O)N([C@H](C)CO)C[C@H]2C)cc1	.	.	-11
O=C(O)Cc1ccc(NC(=O)COc2ccc3ccccc3c2)cc1	0	-5	13
CCCNC(=O)COC(=O)c1ccc(OCC(=O)Nc2ccccc2OC)c(OC)c1	1	9	-5
COc1ccc(C(=O)NC(=S)Nc2ccc3oc(=O)ccc3c2)cc1	-2	-2	.
CO[C@H]1CN(C)C(=O)c2cc(NC(=O)NC3CCCCC3)ccc2OC[C@H](C)N(C)C[C@H]1C	.	.	-12
